Legend:
Safety, TEAEs, SAD = type: in vivo, human
In short: (§1)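 Safety population: all participants exposed to study drug, followed from first dose to the end‑of‑study visit. Assessments covered physical and neurological exams, AEs, SAEs and AESIs (seizure, ALT ≥2×ULN, QTc ≥500 ms, pregnancy, overdose). Lab, vital‑sign and 12‑lead/Holter ECG abnormalities were also recorded. Coding used MedDRA 23.1 (part 1) or 24.0 (part 2), with severity graded 1–4 per FDA guidance. Counts were summarised per dose group, with placebo pooled.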

[1] = Overall safety and tolerability, all study parts; type: in vivo, human
In short: as §1

Safety, TEAEs, PK‐CSF = type: in vivo, human; details: for ALT increase (AESI), one participant: PK‐CSF 10 mg
In short: as §1

Plasma PK, SAD = type: in vivo, human; details: for CL/F, geometric mean (%CV): fasting
In short: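 Healthy adults received a single fasted oral capsule dose (10–40 mg) or placebo; fasting was overnight ≥8 h and 2 h post‑dose. Plasma was sampled predose, at 10 postdose times on day 1 and once each on days 2 and 3, and quantified by HPLC‑MS (LLOQ 1 ng/mL). Cmax, Tmax, AUClast, AUC, t1/2z, CL/F and Vz/F were computed. Dose proportionality was tested with a linear model.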

RIPK1 [2] = target: T1, RIPK1 (Homo sapiens, UniProt Q13546); assay: In vitro inhibition of RIPK1 activity in human PBMCs; type: cell-based
T1 sequence (Q13546 1-671): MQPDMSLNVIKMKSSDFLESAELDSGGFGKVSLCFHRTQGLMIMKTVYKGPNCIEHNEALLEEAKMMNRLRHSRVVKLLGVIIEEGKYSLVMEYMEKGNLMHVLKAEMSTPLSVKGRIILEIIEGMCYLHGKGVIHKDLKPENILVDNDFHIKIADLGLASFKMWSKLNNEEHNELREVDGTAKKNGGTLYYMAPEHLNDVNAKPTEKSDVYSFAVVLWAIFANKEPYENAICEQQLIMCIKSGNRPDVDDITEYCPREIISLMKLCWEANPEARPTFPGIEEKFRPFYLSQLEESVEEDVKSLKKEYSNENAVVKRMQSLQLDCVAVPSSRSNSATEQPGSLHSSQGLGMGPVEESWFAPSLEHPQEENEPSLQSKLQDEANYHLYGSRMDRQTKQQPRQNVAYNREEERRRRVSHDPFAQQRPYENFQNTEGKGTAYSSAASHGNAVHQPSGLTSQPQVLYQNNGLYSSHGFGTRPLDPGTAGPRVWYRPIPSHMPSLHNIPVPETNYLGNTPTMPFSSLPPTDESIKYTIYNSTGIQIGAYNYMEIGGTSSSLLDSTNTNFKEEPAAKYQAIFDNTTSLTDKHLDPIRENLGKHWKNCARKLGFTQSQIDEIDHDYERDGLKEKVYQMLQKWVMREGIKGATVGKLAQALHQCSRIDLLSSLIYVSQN

Plasma PK, PK‐CSF = type: in vivo, human; details: for CL/F, geometric mean (%CV): after breakfast; for Vd/F: both, human, plasma, oral
In short: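 Open‑label part: single oral 10 or 40 mg dose given about 30 min after breakfast. Plasma was collected predose and at 10 postdose times, one of them coinciding with lumbar‑puncture CSF sampling. Drug was quantified by validated HPLC‑MS (LLOQ 1 ng/mL). CL/F and Vz/F were derived from plasma concentration‑time data and summarised per dose group.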

RIPK1 [3] = target: T1, RIPK1; assay: pS166‐RIPK1 inhibition in PBMC lysates, SAD; type: in vivo; details: SAD all dose groups, from 1 h to at least 5 h postdose
In short: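 After a single fasted oral dose or placebo, blood was collected predose, at 1, 3, 5 and 8 h on day 1, and at 24 h. PBMCs were isolated and autophosphorylated RIPK1 (pS166) quantified in lysates. Percent change from baseline was summarised descriptively as median (Q1–Q3) by dose group and timepoint.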

CYP3A4 = assay: Plasma 4β‐hydroxycholesterol day 14/day 1 ratio; type: in vivo, human; details: repeated doses up to 20 mg b.i.d.
In short: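 MAD healthy adults received oral capsules (10 or 20 mg q.d., 15 or 20 mg b.i.d.; fasted) or placebo for 14 days. Plasma 4β‑hydroxycholesterol was measured predose on day 1 and day 14, and day 14/day 1 ratios were calculated. Geometric mean of the log‑transformed ratio with 90% CI was obtained by analysis of covariance, per dose group and overall.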

[4] = both, human, plasma, oral, 10 mg
[5] = both, human, plasma, oral, 20 mg
[6] = both, human, plasma, oral, 30 mg
[7] = both, human, plasma, oral, 40 mg

CL/F, geometric mean (%CV) (Plasma PK, SAD; SAD 10 mg single dose): 8.56 (37.8) L/h | CL/F, geometric mean (%CV) (Plasma PK, SAD; SAD 20 mg single dose): 8.28 (21.4) L/h | CL/F, geometric mean (%CV) (Plasma PK, SAD; SAD 30 mg single dose): 12.3 (44.7) L/h | CL/F, geometric mean (%CV) (Plasma PK, SAD; SAD 40 mg single dose): 7.72 (36.1) L/h | Tmax (Plasma PK, SAD; both, human, plasma, oral): 1 to 1.5 h | half-life (Plasma PK, SAD; both, human, plasma, oral): 5.7 to 8 h | AUC(0-t) (Plasma PK, SAD; [4]): 1120 ng·h/mL | Vd/F (Plasma PK, SAD; [4]): 98.4 L | half-life (Plasma PK, SAD; [4]): 7.97 h | Cmax (Plasma PK, SAD; [5]): 241 ng/mL | Tmax (Plasma PK, SAD; [5]): 1.5 h | Vd/F (Plasma PK, SAD; [5]): 89.4 L | half-life (Plasma PK, SAD; [5]): 7.48 h | Tmax (Plasma PK, SAD; [6]): 1 h | Vd/F (Plasma PK, SAD; [6]): 101 L | half-life (Plasma PK, SAD; [6]): 5.7 h | Tmax (Plasma PK, SAD; [7]): 1.5 h | Vd/F (Plasma PK, SAD; [7]): 70.1 L | half-life (Plasma PK, SAD; [7]): 6.29 h | IC50 (RIPK1 [2]): 3.16 nM | CL/F, geometric mean (%CV) (Plasma PK, PK‐CSF; PK‐CSF 10 mg single dose): 7.27 (29.7) L/h | CL/F, geometric mean (%CV) (Plasma PK, PK‐CSF; PK‐CSF 40 mg single dose): 8.43 (34.2) L/h | Vd/F (Plasma PK, PK‐CSF; 10 mg): 83.6 L | Vd/F (Plasma PK, PK‐CSF; 40 mg): 97.7 L | Median pS166‐RIPK1 inhibition in PBMC lysates (RIPK1 [3]): greater than 80% | Potential for CYP3A4 induction (CYP3A4): no potential for CYP3A4 induction
SMILES: CC(C)(C(=O)N1CCOc2c(C#N)cncc2C1)C(F)F [SAR443820]
Any grade ≥3 TEAE, n (%) (Safety, TEAEs, SAD; SAD 30 mg (n = 6)): 0 n (%) | Any treatment‐emergent AESI, n (%) (Safety, TEAEs, SAD; SAD 30 mg (n = 6)): 0 n (%) | Any treatment‐emergent SAE, n (%) (Safety, TEAEs, SAD; SAD 30 mg (n = 6)): 0 n (%) | Any TEAE, n (%) (Safety, TEAEs, SAD; SAD 40 mg (n = 6)): 3 (50.0) n (%) | Any grade ≥3 TEAE, n (%) (Safety, TEAEs, SAD; SAD 40 mg (n = 6)): 0 n (%) | Any treatment‐emergent AESI, n (%) (Safety, TEAEs, SAD; SAD 40 mg (n = 6)): 0 n (%) | Any treatment‐emergent SAE, n (%) (Safety, TEAEs, SAD; SAD 40 mg (n = 6)): 0 n (%) | Most common AEs ([1]; all study parts): dizziness (SAD) and headache (PK‐CSF and MAD) | Overall tolerability ([1]; healthy participants, single doses up to 40 mg, repeated doses up to 20 mg b.i.d. for 14 days): generally safe and well‐tolerated | Any TEAE, n (%) (Safety, TEAEs, PK‐CSF; PK-CSF 10 mg (n = 6)): 4 (66.7) n (%) | Any grade ≥3 TEAE, n (%) (Safety, TEAEs, PK‐CSF; PK-CSF 10 mg (n = 6)): 0 n (%) | Any treatment‐emergent AESI, n (%) (Safety, TEAEs, PK‐CSF; PK-CSF 10 mg (n = 6)): 1 (16.7) n (%) | Any treatment‐emergent SAE, n (%) (Safety, TEAEs, PK‐CSF; PK-CSF 10 mg (n = 6)): 0 n (%) | Any TEAE, n (%) (Safety, TEAEs, PK‐CSF; PK-CSF 40 mg (n = 6)): 6 (100.0) n (%) | Any grade ≥3 TEAE, n (%) (Safety, TEAEs, PK‐CSF; PK-CSF 40 mg (n = 6)): 1 (16.7) n (%) | Any treatment‐emergent AESI, n (%) (Safety, TEAEs, PK‐CSF; PK-CSF 40 mg (n = 6)): 0 n (%) | Any treatment‐emergent SAE, n (%) (Safety, TEAEs, PK‐CSF; PK-CSF 40 mg (n = 6)): 1 (16.7) n (%) | ALT increase (AESI), one participant (Safety, TEAEs, PK‐CSF; day 2): 1.5 ULN | ALT increase (AESI), one participant (Safety, TEAEs, PK‐CSF; day 7 (end‐of‐study visit)): 2.4 ULN | Dose proportionality of exposure (Plasma PK, SAD; SAD between 10 mg and 40 mg): no major deviation from dose proportionality | Food effect on absorption (Plasma PK, PK‐CSF; capsule in fed conditions vs fasted): no evidence that the extent of absorption was impacted by food

Reference: paper PMC10772668 (Clinical and Translational Science, 2023)
